# Shown are actives, neighbours in structure and some others; about 2.5% of the full set was active somewhere.
# TRPC6 inhibitor – blocks the mouse TRPC6 cation channel | HEK293-TRPC6, membrane potential dye, ACh-evoked depolarization; stronger effect = lower value | 310,000 compounds, 1.1% hits | B-score at 10 µM;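 active means B-score under library mean minus 3 SD, initial fluorescence not abnormally high, positive integrated signal ratio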;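 further: B-score derived from integrated fluorescence ratio over the kinetic read; more negative B-score means stronger inhibition of depolarization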
# TRPC4 PAM – allosteric potentiators of mouse TRPC4 channel; HEK293 TRPC4beta/mu-opioid, DAMGO EC20, Fluo-4 Ca2+ flux; stronger effect = higher value; B-score at 10 µM; 310,000 compounds, 0.42% hits; AID 2227;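 active means B-score of calcium response area above 5 SD of library B-scores, with initial fluorescence ratio within 5 SD of library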;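 further: B-score of integrated fluorescence ratio over time as area under calcium response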
# Target sequence (Q9QUQ5 whole entry, looked up): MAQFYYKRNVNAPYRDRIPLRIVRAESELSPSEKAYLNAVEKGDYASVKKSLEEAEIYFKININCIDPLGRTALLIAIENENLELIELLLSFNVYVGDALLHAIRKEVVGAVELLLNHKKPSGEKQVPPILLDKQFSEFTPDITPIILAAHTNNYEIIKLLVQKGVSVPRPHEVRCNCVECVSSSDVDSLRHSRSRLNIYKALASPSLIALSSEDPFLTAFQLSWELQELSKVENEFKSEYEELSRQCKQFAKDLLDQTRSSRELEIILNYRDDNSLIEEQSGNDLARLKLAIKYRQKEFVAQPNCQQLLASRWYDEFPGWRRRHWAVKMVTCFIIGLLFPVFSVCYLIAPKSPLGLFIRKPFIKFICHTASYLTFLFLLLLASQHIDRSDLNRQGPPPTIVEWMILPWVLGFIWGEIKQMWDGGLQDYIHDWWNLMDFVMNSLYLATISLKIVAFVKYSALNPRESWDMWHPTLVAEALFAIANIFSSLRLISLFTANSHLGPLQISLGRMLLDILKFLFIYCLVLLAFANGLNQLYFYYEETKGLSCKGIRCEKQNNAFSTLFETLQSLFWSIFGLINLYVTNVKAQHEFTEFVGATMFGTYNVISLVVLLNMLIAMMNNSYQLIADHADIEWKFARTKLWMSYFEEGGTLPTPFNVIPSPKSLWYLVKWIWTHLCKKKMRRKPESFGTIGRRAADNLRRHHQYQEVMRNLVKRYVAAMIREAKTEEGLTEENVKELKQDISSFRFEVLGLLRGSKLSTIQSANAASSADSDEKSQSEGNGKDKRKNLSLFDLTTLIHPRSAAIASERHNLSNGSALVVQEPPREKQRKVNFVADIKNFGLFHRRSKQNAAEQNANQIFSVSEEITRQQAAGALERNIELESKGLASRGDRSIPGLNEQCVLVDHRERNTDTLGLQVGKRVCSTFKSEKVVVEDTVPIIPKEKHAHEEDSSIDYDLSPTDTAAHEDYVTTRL
# TRPC6 act – activators of mouse TRPC6 channel. Q61143. HEK293-TRPC6 membrane potential dye fluorescence; stronger effect = higher value. B-score at 10 µM. 310,000 compounds, 0.13% hits;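 active means B-score of the integrated fluorescence ratio above library mean plus 3 SD, and starting fluorescence ratio within library mean plus 5 SD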;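 further: higher score means more depolarization so channel activation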
# TRPC4 block – blocks the mouse TRPC4 cation channel; B-score at 10 µM; 300,000 compounds, 0.39% hits; AID 2247; HEK293 TRPC4beta/mu-opioid, DAMGO-evoked Fluo4 calcium flux; stronger effect = lower value;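 active means B-score over 3 SD under the library average, no early fluorescence shift, positive overall ratio signal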
#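 System: stable TRPC4beta/mu-opioid receptor HEK293 cells; Dosing: single-point compound dosing; Measured by: Fluo4 Ca2+ flux fluorescence; Read-out basis: per-well B score of integrated baseline-normalized Fluo4 ratio.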
# TRPC4 agonist – TRPC4 (mouse) channel activation; Q9QUQ5; HEK293 TRPC4beta/mu-opioid, Fluo4 calcium fluorescence; stronger effect = higher value; B-score at 10 µM; 310,000 compounds, 0.49% hits;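 active means B-score above 5 SD of library B-scores, and initial fluorescence ratio not above library mean plus 5 SD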;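 further: positive B-score marks a calcium rise read as TRPC4 activation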
#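 Assay system: HEK293 stable line with TRPC4beta plus mu-opioid receptor. Times: dye 45 min RT, read 110 s. Measured by: kinetic Fluo4 calcium fluorescence. Measure: B score of integrated ratio. Controls: assay buffer as low control, maximal DAMGO as high control.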
# DSG3 Ab inh – blocks pemphigus antibody binding to human desmoglein-3; binding (percent of control), % at 10 µM; 310,000 compounds, 0.48% hits; P32926; DSG3-coupled beads, scFv-anti-DSG3-GFP binding, flow cytometry; stronger effect = lower value; AID 588358;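 active means binding more than 3 SD below its plate's average and above zero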
# TRPC4 sel inh 2 – mouse TRPC4 off-target activity of TRPC6 inhibitors, second screen; inhibition, % at 10 µM; shares compounds with TRPC6 inhibitor; HEK293 TRPC4/MOR, membrane potential dye fluorescence; channel activated by saturating DAMGO dose; 920 compounds, 42% hits;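 active means compounds whose fluorescence signal differed from control wells by over 3 SD, either direction, in both duplicate plates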
# TRPC4 spec – selectivity of TRPC6 inhibitors: effect on mouse TRPC4. AID 2777. HEK293 TRPC4/mu-opioid, membrane potential fluorescence. 920 compounds, 61% hits. shares compounds with TRPC6 inhibitor. activity change, negative = inhibition, % at 10 µM;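 active means rise or fall in signal beyond 3 SD of buffer-only wells in both replicate plates, either sign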;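 further: integrated kinetic ratio of fluorescence range over baseline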
# HEK293 MPD ctr 2-1 – second counter-screen for TRPC6 inhibitors: parental HEK293 cells. signal change vs control, % at 10 µM. 920 compounds, 31% hits. shares compounds with TRPC6 inhibitor. parental HEK293 membrane potential dye fluorescence; maximal acetylcholine challenge after compound addition;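 active means membrane potential signal moving either way by over 3 SD of the maximum-effect control, in both duplicate plates, meaning non-specific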
# HEK293 MPD ctr-1 – parental HEK293 nonspecific activity of TRPC6 inhibitors; shares compounds with TRPC6 inhibitor; parental HEK293 membrane potential dye fluorescence; membrane potential signal change, % at 10 µM; 920 compounds, 60% hits; AID 2780;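 active means membrane potential signal shifting up or down by more than 3 SD of buffer-only wells, on both duplicate plates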
# HEK293 MPD ctr-2 – counter-screen for TRPC6 modulators: effect in parental HEK293 cells; 2,400 compounds, 51% hits; membrane potential signal change, % at 10 µM; membrane potential dye fluorescence; AID 488924; shares compounds with TRPC6 inhibitor;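 active means membrane potential signal moves up or down beyond 5 SD from buffer-only wells, on both duplicate plates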
# HEK293 MPD ctr 2-2 – parental HEK293 nonspecific activity of TRPC6 modulators, second screen; inhibition, % at 10 µM; shares compounds with TRPC6 inhibitor; 2,400 compounds, 14% hits; membrane potential dye fluorescence; after compound, maximal acetylcholine stimulation; AID 488926;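 active means membrane potential signal drops by more than 5 SD from the mean control signal, in both duplicate plates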;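 further: plate controls were acetylcholine ECmax control wells for no effect and buffer only wells for full effect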
# TRPC4 ctr mod – selectivity of TRPC6 modulators against mouse TRPC4; HEK293 TRPC4/mu-opioid, membrane potential fluorescence; AID 488927; percent change from control (negative = decrease, positive = increase), % at 10 µM; shares compounds with TRPC6 inhibitor; 2,400 compounds, 69% hits;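 active means membrane potential signal moved up or down beyond 5 SD of buffer control wells, in both duplicate plates, actives on both sides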;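 further: plate controls were assay buffer wells for no effect and DAMGO maximal-effect wells for full effect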
# TRPC4/MOR inh 2 – mouse TRPC4 off-target activity of TRPC6 modulators, second screen; HEK293 TRPC4/mu-opioid, membrane potential dye fluorescence; stimulated with maximal-effect DAMGO; shares compounds with TRPC6 inhibitor; inhibition, % at 10 µM; 2,400 compounds, 55% hits;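 active means drop in membrane potential signal beyond 5 SD of the control wells in both duplicate plates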;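 further: TRPC4 counter screen for TRPC6 hits run under conditions tuned for TRPC6 not TRPC4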
# TRPC6 inh conf – confirmation of mouse TRPC6 inhibitors. shares compounds with TRPC6 inhibitor. HEK293-TRPC6, membrane potential dye, ACh-evoked depolarization. inhibition, % at 10 µM. 3,300 compounds, 43% hits;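 active means fluorescence ratio falls more than 5 SD below the full-stimulation control mean, in both duplicate runs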;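 further: integrated fluorescence ratio of peak minus minimum over baseline after agonist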
# TRPC6 act conf – mouse TRPC6 activator confirmation | shares compounds with TRPC6 inhibitor | HEK293-TRPC6 membrane potential dye fluorescence, FDSS | activation, % at 10 µM | 2,800 compounds, 11% hits | AID 488961;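 active means ratio signal rise beyond 5 SD above unstimulated control wells' mean, seen in both duplicate runs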;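 further: plate controls were buffer EC0 wells for no effect and acetylcholine ECmax response for full effect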
# An asterisk follows results filed as active; i = inactive; . = no result shown; ! = not active in a repeat.
SMILES,TRPC6 inhibitor,TRPC4 PAM,TRPC6 act,TRPC4 block,TRPC4 agonist,DSG3 Ab inh,TRPC4 sel inh 2,TRPC4 spec,HEK293 MPD ctr 2-1,HEK293 MPD ctr-1,HEK293 MPD ctr-2,HEK293 MPD ctr 2-2,TRPC4 ctr mod,TRPC4/MOR inh 2,TRPC6 inh conf,TRPC6 act conf
O=C(COc1ccc(Cl)cc1)Nc1cc(S(=O)(=O)N2CCCCC2)ccc1N1CCCCC1,i,i,i,i,i,108,.,.,.,.,.,.,.,.,.,.
CC(C)(C)c1nnc(NC(=O)Cc2ccccc2[N+](=O)[O-])s1,-6.4*,i,i,i,i,.,.,.,.,.,i,i,i,i,i,i
COc1ccc(NC(=O)c2ccccc2OCc2ccc(F)cc2)c(OC)c1,i,i,i,i,i,.,.,.,.,.,.,.,.,.,.,.
N#CC1=C(N)Oc2cc(N)ccc2C1c1ccc(F)cc1F (configuration not stated),i,i,39*,i,64*,114,.,.,.,.,121%*,i,i,i,i,27%*
CCCCNC(=O)NC1(C(F)(F)F)Oc2ccccc2O1,i,i,i,i,i,98,.,.,.,.,.,.,.,.,.,.
CN(C)CCN(C(=O)c1ccc(S(=O)(=O)N(C)c2ccccc2)cc1)c1nc2cc3c(cc2s1)OCO3,i,i,i,i,i,.,.,.,.,.,.,.,.,.,.,.
O=[N+]([O-])c1cc(Cl)cc(/C=N/NC(=S)Nc2ccc(S(=O)(=O)N3CCOCC3)cc2)c1O,-7.6*,26*,i,i,i,100,57%*,-24%*,i,-274%*,.,.,.,.,i,i
CC1(C)OC(=O)N(NCc2ccccc2)C1(C)O (configuration not stated),i,i,i,i,i,102,.,.,.,.,.,.,.,.,.,.
COc1ccc(S(=O)(=O)N2CCC3(CC2)OCCN3S(=O)(=O)c2cccs2)cc1OC,i,i,i,i,i,90,.,.,.,.,.,.,.,.,.,.
Cc1ccc(NC(=O)COc2ccccc2CNC(C)(C)CC(C)(C)C)cc1,i,i,14*,i,i,132,.,.,.,.,296%*,i,71%*,i,i,176%*
COc1ccc(OCC(O)COc2ccc(OC)cc2)cc1,-6.4*,i,i,i,i,105,.,.,.,.,i,i,i,i,66%*,.
c1ccc(C(c2ccccc2)c2noc(CN3CCN(C4CCCC4)CC3)n2)cc1,-5.2*,i,i,i,i,96,.,.,.,.,124%*,i,15%*,i,i,.
COc1ccc(C(=O)Nc2ccccc2N2CCCC2)cc1,i,i,i,i,i,98,.,.,.,.,.,.,.,.,.,.
CCN(CC)C(=O)C[n+]1cccc(C(N)=O)c1,i,i,i,i,i,89,.,.,.,.,.,.,.,.,.,.
N#Cc1c(NCCN)nc(-c2ccccc2)c2c1CCCC2,-6.2*,i,i,i,i,116,.,.,.,.,i,i,i,85%*,67%*,i
CC1CCN(CCCNC(=O)c2coc3nc4ccccc4nc23)CC1,-5.1*,i,i,i,i,112,.,.,.,.,i,i,-16%*,46%*,i,i
O=S(=O)(Nc1nc2ccccc2[nH]1)c1ccc(Cl)cc1,-8.7*,i,i,i,i,102,i,i,i,i,.,.,.,.,52%*,i
O=C(c1ccccc1)N1CCN(Cc2c[nH]c3ccccc23)CC1,i,i,i,i,i,99,.,.,.,.,.,.,.,.,.,.
CCN(CC)CCC#CC(O)(c1ccccc1)C1CCCCC1 (configuration not stated),-7.6*,i,i,i,i,97,62%*,49%*,i,17%*,.,.,.,.,64%*,.
CC(C)c1ccc(NC2CCCN(C(=O)c3n[nH]c4c3CCC4)C2)cc1 (configuration not stated),i,i,i,i,i,101,.,.,.,.,.,.,.,.,.,.
CN(C)CCCN(C(=O)c1ccco1)c1nc2ccc(Cl)cc2s1,-6.3*,i,i,i,i,104,.,.,.,.,-180%*,i,-35%*,76%*,50%*,i
Cc1ccc(-c2cc3cccc[n+]3cc2-c2ccc(C)cc2)cc1,-5.8*,i,i,i,i,140,.,.,.,.,-134%*,i,-20%*,29%*,60%*,i
OC[C@H]1O[C@@H]2O[C@H]3[C@H](O)[C@@H](O)[C@@H](O[C@H]4[C@H](O)[C@@H](O)[C@@H](O[C@H]5[C@H](O)[C@@H](O)[C@@H](O[C@H]6[C@H](O)[C@@H](O)[C@@H](O[C@H]7[C@H](O)[C@@H](O)[C@@H](O[C@H]1[C@H](O)[C@H]2O)O[C@@H]7CO)O[C@@H]6CO)O[C@@H]5CO)O[C@@H]4CO)O[C@@H]3CO,i,i,i,i,i,.,.,.,.,.,.,.,.,.,.,.
Nc1ccc(C(=O)OCc2nc3ccccc3s2)cc1,-7.8*,i,i,i,i,99,i,i,i,i,.,.,.,.,i,i
Cc1ccc(-c2nc(SCC(=O)c3c(N)n(C)c(=O)n(C)c3=O)n[nH]2)cc1,-5.1*,i,i,i,i,93,.,.,.,.,i,i,i,i,i,i
O=C(COC(=O)c1cccc(Cl)c1)Nc1cccc(S(=O)(=O)NC2=NCCC2)c1,.,.,.,.,.,115,.,.,.,.,.,.,.,.,.,.
CC[N+](C)(CC)CCOC(=O)C(O)(c1ccccc1)C1CCCCC1 (configuration not stated),-8.9*,i,i,i,i,119,i,i,-33%*,i,.,.,.,.,83%*,i

# Screening data (PubChem BioAssay)
